Results on 23 compounds are retold here after PubChem BioAssay AID2052 (NMMLSC, 2009).

The whole screen tested about 330,000 compounds, of which about 220 (0.067%) were called active.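 The calls were made as follows: active = response, share of CD8 T cells binding vesicles, and their 90th percentile fluorescence all below set limits (cut at about 80% in these data, passing the limit was not always enough); inactive = the rest, inconclusive results apart.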 The entries come from a sample that favours actives as a whole.

This experiment can be described thus: modulators of CD8 T cell-vesicle binding, primary screen, mouse 2C CD8+ T cells, flow cytometry (AID 2052).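 As to double positive events: binding gate set so that unloaded-vesicle control wells show 10% double positive cells.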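 As to response (vesicle binding): values below 100% mean blocked vesicle binding to the CD8+ T cells.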 The note with it: 2C CD8+ T cell-vesicle binding, at 7 µM, stronger effect = lower value; double positive events: measured here: CD8+ vesicle-bound cell fraction. In short, it runs like this:
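Benchmarks: naked versus QL9-loaded vesicles / Assay system: purified 2C TCR transgenic mouse naive CD8+ T cells / Technique: high-throughput flow cytometry with anti-B7-1 and anti-CD8 staining / Timing: Cell–vesicle co-incubation 1.5 h at 37 °C, staining 20 min on ice / Read-out: percent CD8+ FL2 mean versus row control / Probe or stimulus: QL9-loaded Drosophila micro-vesicles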
In the case of `O=C(c1ccccc1)c1ccc2nc(N3CCCCC3)c3nncn3c2c1`, the double positive events is 4.3% and the response (vesicle binding) is 87.7% (inactive).

As for `CCOc1ccc2[nH]c(=O)c(CN(Cc3nnnn3CCc3ccccc3)CC3CCCO3)cc2c1` (stereo unspecified), the double positive events is 50.9% and the response (vesicle binding) is 238% (inactive).

On to `CN(C)/C=C(/C(=O)c1ccc(Cl)cc1)S(=O)(=O)c1ccccc1`, for which the double positive events amounted to 37.1% and the response (vesicle binding) was 209% (inactive).

Consider `Cc1cc(Cl)ccc1C(=O)C1CCCN(C(=O)CCN2CCCO2)C1` (stereo unspecified), for which the double positive events is 23.8% and the response (vesicle binding) is 257% (inactive).

On to `COc1cc(NC(=S)NNC(=O)CC(C)C)c(OC)cc1Cl`, for which the double positive events turned out to be 66.1% and the response (vesicle binding) was 458% (inactive).

As to `CN(C)S(=O)(=O)c1cccc(NC(=O)COc2ccc3ccccc3c2)c1`, the double positive events is 30.4% and the response (vesicle binding) was 566% (inactive).

Consider `CC(=O)Nc1nc2c(s1)C(=O)NCC(C)(C)C2`, for which the double positive events amounted to 50.4% and the response (vesicle binding) was 439% (inactive).

In the case of `CN1C(C(=O)NCC2CC2)CC2Cn3c(nc4ccccc43)C21` (stereo unspecified), the double positive events stood at 12.7% and the response (vesicle binding) was 473% (inactive).

Regarding `Cc1c(Cl)cccc1NC(=S)NCC(O)c1ccccc1` (stereo unspecified), the double positive events came to 56.7% and the response (vesicle binding) was 132% (inactive).

Take `CC(=O)N1CCc2cc(S(=O)(=O)NC3CCCCC3)ccc21`: the double positive events turned out to be 27% and the response (vesicle binding) is 222% (inactive).

In the case of `NC(=O)Nc1ccccc1C(=O)NCCc1ccccc1`, the double positive events amounted to 0% and the response (vesicle binding) is 0% (active).

`O=C(COC(=O)CC1CC2CCC1C2)NC(=O)NC1CCCC1` (stereo unspecified): the double positive events turned out to be 20.7% and the response (vesicle binding) is 248% (inactive).

For the compound `Cc1ccc(CNC(=O)COC(=O)C2CCC2)cc1`, the double positive events came out at 37.4% and the response (vesicle binding) was 742% (inactive).

For the compound `O=C(CSc1nc2ccccc2c(=O)n1-c1ccccc1F)N1CCOCC1`, the double positive events is 37.3% and the response (vesicle binding) was 244% (inactive).

Regarding `CCc1ccc(-n2c(SCc3cc(=O)n4cc(Br)ccc4n3)nc3[nH]ncc3c2=O)cc1`, the double positive events was determined as 30.8% and the response (vesicle binding) was 314% (inactive).

Regarding `CCOC(CNC(=O)C1CCN(S(=O)(=O)c2ccc3nc4c(c(C(=O)O)c3c2)CC(C)CC4)CC1)OCC` (stereo unspecified), the double positive events worked out at 3.9% and the response (vesicle binding) was 171% (inactive).

Turning to `Cc1c(NC(=O)CN2C(=O)C(=O)N(Cc3ccccc3)C2=O)c(=O)n(-c2ccccc2)n1C`, the double positive events is 54.7% and the response (vesicle binding) is 606% (inactive).

Turning to `Cc1ccccc1CN(c1ccc(C(=O)NCC2CCCO2)cc1)S(C)(=O)=O` (stereo unspecified), the double positive events worked out at 4.3% and the response (vesicle binding) was 168% (inactive).

For the compound `NC(=O)C[C@@H]1NC(=O)CNC(=O)c2cc([N+](=O)[O-])cc(I)c2NCCC(C(N)=O)NC1=O` (stereo partly specified), the double positive events came out at 24.2% and the response (vesicle binding) is 474% (inactive).

`Cc1sc2ncnc(SCC(=O)Nc3ccc(CN4CCCC4)cc3)c2c1C`: the double positive events turned out to be 35.3% and the response (vesicle binding) was 104% (inactive).

`CCN1CCN(C(=O)C2CCN(S(=O)(=O)c3cc(Cl)ccc3Cl)CC2)CC1`: the double positive events is 29.3% and the response (vesicle binding) was 223% (inactive).

Regarding `CC1=C(C(N)=O)C(c2sccc2C)n2nnnc2N1` (stereo unspecified), the double positive events was found to be 23.4% and the response (vesicle binding) is 292% (inactive).

For the compound `COc1ccc(C(=O)COC(=O)c2nn(C)c(=O)c3ccccc23)c(OC)c1`, the double positive events was 13.7% and the response (vesicle binding) was 187% (inactive).
